Test results reported in ChEMBL document CHEMBL4152206, “Design, synthesis, cytotoxicity and mechanism of novel dihydroartemisinin-coumarin hybrids as potential anti-cancer agents” (Eur J Med Chem, 2018).

test system: HT-29; assay: Cytotoxicity against human HT-29 cells after 96 hrs under hypoxic condition by MTT assay; format: functional, cell-based; conditions: Homo sapiens, HT-29, 96 h; read-out: IC50
Summary of the method: (§1)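 MTT viability assay in HT-29 (high CA IX) and MDA-MB-231 (normal CA IX) cells under normoxic and hypoxic conditions; IC50 values reported.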

SMILES | IC50 [µM]
Cc1c(F)c(=O)oc2cc(-n3cc(CCO[C@H]4O[C@@H]5O[C@@]6(C)CC[C@H]7[C@H](C)CC[C@@H]([C@H]4C)[C@@]57OO6)nn3)ccc12 | 5.66
C[C@H]1[C@@H](OCCOc2ccc3c(C(F)(F)F)cc(=O)oc3c2)O[C@@H]2O[C@@]3(C)CC[C@H]4[C@H](C)CC[C@@H]1[C@@]24OO3 | 5.59
COC(=O)c1cc2ccc(OCCn3cc(CCO[C@H]4O[C@@H]5O[C@@]6(C)CC[C@H]7[C@H](C)CC[C@@H]([C@H]4C)[C@@]57OO6)nn3)cc2oc1=O | 75.7
Cc1c(F)c(=O)oc2cc(-n3cc(CO[C@H]4O[C@@H]5O[C@@]6(C)CC[C@H]7[C@H](C)CC[C@@H]([C@H]4C)[C@@]57OO6)nn3)ccc12 | 7.39
Cc1c(Cl)c(=O)oc2cc(OCCCO[C@H]3O[C@@H]4O[C@@]5(C)CC[C@H]6[C@H](C)CC[C@@H]([C@H]3C)[C@@]46OO5)ccc12 | 8.05
C[C@H]1[C@@H](OCCc2cn(CCOc3ccc4c(C(F)(F)F)cc(=O)oc4c3)nn2)O[C@@H]2O[C@@]3(C)CC[C@H]4[C@H](C)CC[C@@H]1[C@@]24OO3 | 4.01
Cc1c(C)c2ccc(-n3cc(CCO[C@H]4O[C@@H]5O[C@@]6(C)CC[C@H]7[C@H](C)CC[C@@H]([C@H]4C)[C@@]57OO6)nn3)cc2oc1=O | 0.08
Cc1cc(=O)oc2cc(OCCO[C@H]3O[C@@H]4O[C@@]5(C)CC[C@H]6[C@H](C)CC[C@@H]([C@H]3C)[C@@]46OO5)ccc12 | 3.69
Cc1c(C)c2ccc(O[C@H]3O[C@@H]4O[C@@]5(C)CC[C@H]6[C@H](C)CC[C@@H]([C@H]3C)[C@@]46OO5)cc2oc1=O | 30.3
Cc1c(Cl)c(=O)oc2cc(-n3cc(CCO[C@H]4O[C@@H]5O[C@@]6(C)CC[C@H]7[C@H](C)CC[C@@H]([C@H]4C)[C@@]57OO6)nn3)ccc12 | 0.01
Cc1cc(=O)oc2cc(OCCn3cc(CCO[C@H]4O[C@@H]5O[C@@]6(C)CC[C@H]7[C@H](C)CC[C@@H]([C@H]4C)[C@@]57OO6)nn3)ccc12 | 10.7
Cc1c(C)c2ccc(-n3cc(CO[C@H]4O[C@@H]5O[C@@]6(C)CC[C@H]7[C@H](C)CC[C@@H]([C@H]4C)[C@@]57OO6)nn3)cc2oc1=O | 0.02
Cc1c(C)c2ccc(OCCn3cc(CCO[C@H]4O[C@@H]5O[C@@]6(C)CC[C@H]7[C@H](C)CC[C@@H]([C@H]4C)[C@@]57OO6)nn3)cc2oc1=O | 14.6

same assay, conditions: ht-29

SMILES | IC50
COC(=O)c1cc2ccc(OCCCn3cc(CCO[C@H]4O[C@@H]5O[C@@]6(C)CC[C@H]7[C@H](C)CC[C@@H]([C@H]4C)[C@@]57OO6)nn3)cc2oc1=O | Nd(Insoluble)

test system: HT-29; assay: Cytotoxicity against human HT-29 cells after 96 hrs under normoxic condition by MTT assay; format: functional, cell-based; conditions: Homo sapiens, HT-29, 96 h; read-out: IC50; summary of the method: as §1

SMILES | IC50 [µM]
Cc1c(F)c(=O)oc2cc(-n3cc(CCO[C@H]4O[C@@H]5O[C@@]6(C)CC[C@H]7[C@H](C)CC[C@@H]([C@H]4C)[C@@]57OO6)nn3)ccc12 | 9.89
C[C@H]1[C@@H](OCCOc2ccc3c(C(F)(F)F)cc(=O)oc3c2)O[C@@H]2O[C@@]3(C)CC[C@H]4[C@H](C)CC[C@@H]1[C@@]24OO3 | 54.8
COC(=O)c1cc2ccc(OCCn3cc(CCO[C@H]4O[C@@H]5O[C@@]6(C)CC[C@H]7[C@H](C)CC[C@@H]([C@H]4C)[C@@]57OO6)nn3)cc2oc1=O | 67.2
Cc1c(F)c(=O)oc2cc(-n3cc(CO[C@H]4O[C@@H]5O[C@@]6(C)CC[C@H]7[C@H](C)CC[C@@H]([C@H]4C)[C@@]57OO6)nn3)ccc12 | 3.35
Cc1c(Cl)c(=O)oc2cc(OCCCO[C@H]3O[C@@H]4O[C@@]5(C)CC[C@H]6[C@H](C)CC[C@@H]([C@H]3C)[C@@]46OO5)ccc12 | 2.55
C[C@H]1[C@@H](OCCc2cn(CCOc3ccc4c(C(F)(F)F)cc(=O)oc4c3)nn2)O[C@@H]2O[C@@]3(C)CC[C@H]4[C@H](C)CC[C@@H]1[C@@]24OO3 | 3.58
Cc1c(C)c2ccc(-n3cc(CCO[C@H]4O[C@@H]5O[C@@]6(C)CC[C@H]7[C@H](C)CC[C@@H]([C@H]4C)[C@@]57OO6)nn3)cc2oc1=O | 4.71
Cc1cc(=O)oc2cc(OCCO[C@H]3O[C@@H]4O[C@@]5(C)CC[C@H]6[C@H](C)CC[C@@H]([C@H]3C)[C@@]46OO5)ccc12 | 2.35
Cc1c(C)c2ccc(O[C@H]3O[C@@H]4O[C@@]5(C)CC[C@H]6[C@H](C)CC[C@@H]([C@H]3C)[C@@]46OO5)cc2oc1=O | 11.8
Cc1c(Cl)c(=O)oc2cc(-n3cc(CCO[C@H]4O[C@@H]5O[C@@]6(C)CC[C@H]7[C@H](C)CC[C@@H]([C@H]4C)[C@@]57OO6)nn3)ccc12 | 1.5
Cc1cc(=O)oc2cc(OCCn3cc(CCO[C@H]4O[C@@H]5O[C@@]6(C)CC[C@H]7[C@H](C)CC[C@@H]([C@H]4C)[C@@]57OO6)nn3)ccc12 | 5.72
Cc1c(C)c2ccc(-n3cc(CO[C@H]4O[C@@H]5O[C@@]6(C)CC[C@H]7[C@H](C)CC[C@@H]([C@H]4C)[C@@]57OO6)nn3)cc2oc1=O | 2.67
Cc1c(C)c2ccc(OCCn3cc(CCO[C@H]4O[C@@H]5O[C@@]6(C)CC[C@H]7[C@H](C)CC[C@@H]([C@H]4C)[C@@]57OO6)nn3)cc2oc1=O | 3.47

same assay, conditions: ht-29

SMILES | IC50
COC(=O)c1cc2ccc(OCCCn3cc(CCO[C@H]4O[C@@H]5O[C@@]6(C)CC[C@H]7[C@H](C)CC[C@@H]([C@H]4C)[C@@]57OO6)nn3)cc2oc1=O | Nd(Insoluble)

test system: MDA-MB-231; assay: Cytotoxicity against human MDA-MB-231 cells after 96 hrs under hypoxic condition by MTT assay; format: functional, cell-based; conditions: Homo sapiens, MDA-MB-231, 96 h; read-out: IC50; summary of the method: as §1

SMILES | IC50 [µM]
Cc1c(F)c(=O)oc2cc(-n3cc(CCO[C@H]4O[C@@H]5O[C@@]6(C)CC[C@H]7[C@H](C)CC[C@@H]([C@H]4C)[C@@]57OO6)nn3)ccc12 | 3.36
C[C@H]1[C@@H](OCCOc2ccc3c(C(F)(F)F)cc(=O)oc3c2)O[C@@H]2O[C@@]3(C)CC[C@H]4[C@H](C)CC[C@@H]1[C@@]24OO3 | 6.14
COC(=O)c1cc2ccc(OCCn3cc(CCO[C@H]4O[C@@H]5O[C@@]6(C)CC[C@H]7[C@H](C)CC[C@@H]([C@H]4C)[C@@]57OO6)nn3)cc2oc1=O | 58.4
Cc1c(F)c(=O)oc2cc(-n3cc(CO[C@H]4O[C@@H]5O[C@@]6(C)CC[C@H]7[C@H](C)CC[C@@H]([C@H]4C)[C@@]57OO6)nn3)ccc12 | 2.6
Cc1c(Cl)c(=O)oc2cc(OCCCO[C@H]3O[C@@H]4O[C@@]5(C)CC[C@H]6[C@H](C)CC[C@@H]([C@H]3C)[C@@]46OO5)ccc12 | 2.38
C[C@H]1[C@@H](OCCc2cn(CCOc3ccc4c(C(F)(F)F)cc(=O)oc4c3)nn2)O[C@@H]2O[C@@]3(C)CC[C@H]4[C@H](C)CC[C@@H]1[C@@]24OO3 | 14.2
Cc1c(C)c2ccc(-n3cc(CCO[C@H]4O[C@@H]5O[C@@]6(C)CC[C@H]7[C@H](C)CC[C@@H]([C@H]4C)[C@@]57OO6)nn3)cc2oc1=O | 3.58
Cc1cc(=O)oc2cc(OCCO[C@H]3O[C@@H]4O[C@@]5(C)CC[C@H]6[C@H](C)CC[C@@H]([C@H]3C)[C@@]46OO5)ccc12 | 0.1
Cc1c(C)c2ccc(O[C@H]3O[C@@H]4O[C@@]5(C)CC[C@H]6[C@H](C)CC[C@@H]([C@H]3C)[C@@]46OO5)cc2oc1=O | 6.44
Cc1c(Cl)c(=O)oc2cc(-n3cc(CCO[C@H]4O[C@@H]5O[C@@]6(C)CC[C@H]7[C@H](C)CC[C@@H]([C@H]4C)[C@@]57OO6)nn3)ccc12 | 1.03
Cc1cc(=O)oc2cc(OCCn3cc(CCO[C@H]4O[C@@H]5O[C@@]6(C)CC[C@H]7[C@H](C)CC[C@@H]([C@H]4C)[C@@]57OO6)nn3)ccc12 | 18.2
Cc1c(C)c2ccc(-n3cc(CO[C@H]4O[C@@H]5O[C@@]6(C)CC[C@H]7[C@H](C)CC[C@@H]([C@H]4C)[C@@]57OO6)nn3)cc2oc1=O | 4.85
Cc1c(C)c2ccc(OCCn3cc(CCO[C@H]4O[C@@H]5O[C@@]6(C)CC[C@H]7[C@H](C)CC[C@@H]([C@H]4C)[C@@]57OO6)nn3)cc2oc1=O | 52.3

same assay, conditions: mda-mb-231

SMILES | IC50
COC(=O)c1cc2ccc(OCCCn3cc(CCO[C@H]4O[C@@H]5O[C@@]6(C)CC[C@H]7[C@H](C)CC[C@@H]([C@H]4C)[C@@]57OO6)nn3)cc2oc1=O | Nd(Insoluble)

test system: MDA-MB-231; assay: Cytotoxicity against human MDA-MB-231 cells after 96 hrs under normoxic condition by MTT assay; format: functional, cell-based; conditions: Homo sapiens, MDA-MB-231, 96 h; read-out: IC50; summary of the method: as §1

SMILES | IC50 [µM]
Cc1c(F)c(=O)oc2cc(-n3cc(CCO[C@H]4O[C@@H]5O[C@@]6(C)CC[C@H]7[C@H](C)CC[C@@H]([C@H]4C)[C@@]57OO6)nn3)ccc12 | 3.84
C[C@H]1[C@@H](OCCOc2ccc3c(C(F)(F)F)cc(=O)oc3c2)O[C@@H]2O[C@@]3(C)CC[C@H]4[C@H](C)CC[C@@H]1[C@@]24OO3 | 15.2
COC(=O)c1cc2ccc(OCCn3cc(CCO[C@H]4O[C@@H]5O[C@@]6(C)CC[C@H]7[C@H](C)CC[C@@H]([C@H]4C)[C@@]57OO6)nn3)cc2oc1=O | 61
Cc1c(F)c(=O)oc2cc(-n3cc(CO[C@H]4O[C@@H]5O[C@@]6(C)CC[C@H]7[C@H](C)CC[C@@H]([C@H]4C)[C@@]57OO6)nn3)ccc12 | 3.47
Cc1c(Cl)c(=O)oc2cc(OCCCO[C@H]3O[C@@H]4O[C@@]5(C)CC[C@H]6[C@H](C)CC[C@@H]([C@H]3C)[C@@]46OO5)ccc12 | 0.6
C[C@H]1[C@@H](OCCc2cn(CCOc3ccc4c(C(F)(F)F)cc(=O)oc4c3)nn2)O[C@@H]2O[C@@]3(C)CC[C@H]4[C@H](C)CC[C@@H]1[C@@]24OO3 | 17.9
Cc1c(C)c2ccc(-n3cc(CCO[C@H]4O[C@@H]5O[C@@]6(C)CC[C@H]7[C@H](C)CC[C@@H]([C@H]4C)[C@@]57OO6)nn3)cc2oc1=O | 3.75
Cc1cc(=O)oc2cc(OCCO[C@H]3O[C@@H]4O[C@@]5(C)CC[C@H]6[C@H](C)CC[C@@H]([C@H]3C)[C@@]46OO5)ccc12 | 4.29
Cc1c(C)c2ccc(O[C@H]3O[C@@H]4O[C@@]5(C)CC[C@H]6[C@H](C)CC[C@@H]([C@H]3C)[C@@]46OO5)cc2oc1=O | 78.8
Cc1c(Cl)c(=O)oc2cc(-n3cc(CCO[C@H]4O[C@@H]5O[C@@]6(C)CC[C@H]7[C@H](C)CC[C@@H]([C@H]4C)[C@@]57OO6)nn3)ccc12 | 5.19
Cc1cc(=O)oc2cc(OCCn3cc(CCO[C@H]4O[C@@H]5O[C@@]6(C)CC[C@H]7[C@H](C)CC[C@@H]([C@H]4C)[C@@]57OO6)nn3)ccc12 | 17
Cc1c(C)c2ccc(-n3cc(CO[C@H]4O[C@@H]5O[C@@]6(C)CC[C@H]7[C@H](C)CC[C@@H]([C@H]4C)[C@@]57OO6)nn3)cc2oc1=O | 23.4
Cc1c(C)c2ccc(OCCn3cc(CCO[C@H]4O[C@@H]5O[C@@]6(C)CC[C@H]7[C@H](C)CC[C@@H]([C@H]4C)[C@@]57OO6)nn3)cc2oc1=O | 56.7

same assay, conditions: mda-mb-231

SMILES | IC50
COC(=O)c1cc2ccc(OCCCn3cc(CCO[C@H]4O[C@@H]5O[C@@]6(C)CC[C@H]7[C@H](C)CC[C@@H]([C@H]4C)[C@@]57OO6)nn3)cc2oc1=O | Nd(Insoluble)
